The source made the active and inactive calls. No cut-off for these calls is given here.
Key:
[1] = tested on: HT-22; test: Neuroprotective activity against mouse HT22 cells assessed as inhibition of glutamate-induced cell injury pretreated at 10 uM for 30 mins measured after 24 hrs by MTT assay; type: functional
How it was run: (§1)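 HT22 mouse hippocampal cells in DMEM/10% FBS at 37 °C, 5% CO2, seeded at 4000 cells/well. Compound (30 mM DMSO stock, diluted in medium) added 30 min before glutamate (2 mM) or HCA (500 µM), then 24 h exposure. Controls get vehicle. Viability by MTT (500 µg/mL, 1 h, 37 °C), DMSO solubilisation, A570 relative to control = 100%. n = 6.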

[2] = tested on: HT-22; test: Neuroprotective activity against mouse HT22 cells assessed as inhibition of HCA-induced cell injury pretreated at 3 uM for 30 mins measured after 24 hrs by MTT assay; type: functional; how it was run: as §1
[3] = tested on: HT-22; test: Neuroprotective activity against mouse HT22 cells assessed as inhibition of HCA-induced cell injury pretreated at 30 uM for 30 mins measured after 24 hrs by MTT assay; type: functional; how it was run: as §1
[4] = tested on: HT-22; test: Neuroprotective activity against mouse HT22 cells assessed as inhibition of glutamate-induced cell injury pretreated at 3 uM for 30 mins measured after 24 hrs by MTT assay; type: functional; how it was run: as §1
[5] = tested on: HT-22; test: Neuroprotective activity against mouse HT22 cells assessed as inhibition of HCA-induced cell injury pretreated at 10 uM for 30 mins measured after 24 hrs by MTT assay; type: functional; how it was run: as §1
[6] = tested on: HT-22; test: Neuroprotective activity against mouse HT22 cells assessed as inhibition of glutamate-induced cell injury pretreated at 30 uM for 30 mins measured after 24 hrs by MTT assay; type: functional; how it was run: as §1
[7] = tested on: HT-22; test: Neuroprotective activity against mouse HT22 cells assessed as inhibition of glutamate-induced cell shrinkage and debris pretreated at 3 uM for 30 mins measured after 24 hrs by phase-contrast microscopy; type: functional, cell-based
How it was run: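 HT22 cells get compound 30 min before glutamate (2 mM). Morphology is viewed by inverted phase-contrast microscopy.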

[8] = tested on: HT-22; test: Neuroprotective activity against mouse HT22 cells assessed as inhibition of glutamate-induced GSH depletion pretreated at 10 to 30 uM for 30 mins measured after 10 hrs by glutathione assay kit
[9] = tested on: HT-22; test: Neuroprotective activity against mouse HT22 cells assessed as inhibition of glutamate-induced ROS production pretreated for 30 mins measured after 10 hrs by DHE-based fluorescence assay; type: functional, cell-based
How it was run: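 HT22 cells get compound for 30 min, then glutamate (2 mM). After exposure, cells are washed with PBS pH 7.4 and loaded with DHE at 10 µM in serum-free DMEM for 30 min. Fluorescence microscopy plus plate-reader intensity at ex 485/em 595 nm.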

[10] = tested on: HT-22; test: Neuroprotective activity against mouse HT22 cells assessed as inhibition of glutamate-induced cell injury pretreated for 30 mins measured after 24 hrs by MTT assay; type: functional, cell-based; how it was run: as §1
[11] = tested on: HT-22; test: Cytotoxicity against mouse HT22 cells at 30 uM by LDH assay; type: cell-based; details: ht-22, 30 µM
How it was run: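 HT22 cells given compound alone at 30 µM; cytotoxicity read by LDH release assay.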

| Structure (SMILES) | inhibition at 10 µM [1] [%] | inhibition at 3 µM [2] [%] | inhibition at 30 µM [3] [%] | inhibition at 3 µM [4] [%] | inhibition at 10 µM [5] [%] | inhibition at 30 µM [6] [%] | inhibition [3] | inhibition [6] | inhibition [7] | inhibition [8] | inhibition [9] | inhibition [10] | Activity [11] |
| --- | --- | --- | --- | --- | --- | --- | --- | --- | --- | --- | --- | --- | --- |
| CCCCn1c2ccccc2c2ccccc21 | 0 | 0 | 0 | 0 | 0 | 0 |  |  |  |  |  |  |  |
| Cc1ccc(-n2c3ccccc3c3ccc4ccccc4c32)cc1 | 0 | 0 | 0 | 0 | 0 | 0 |  |  |  |  |  |  |  |
| Fc1cccc(-n2c3ccccc3c3ccccc32)c1 | 0 | 0 | 0 | 0 | 0 | 0 |  |  |  |  |  |  |  |
| Clc1ccc(-n2c3ccccc3c3ccccc32)cc1 | 0 | 0 | 40 | 0 | 0 | 20 |  |  |  |  |  |  |  |
| c1ccc2c(c1)oc1ccccc12 |  |  |  |  |  |  | inactive | inactive |  |  |  |  |  |
| Cc1ccc(S(=O)(=O)n2c3ccccc3c3ccccc32)cc1 | 10 | 4 | 34 | 0 | 13 | 47 |  |  |  |  |  |  |  |
| Cc1ccc(S(=O)(=O)n2c3ccccc3c3ccc(C#N)cc32)cc1 | 2 | 0 | 0 | 3 | 0 | 7 |  |  |  |  |  |  |  |
| Cc1ccc(-n2c3ccccc3c3ccc(-c4ccccc4)cc32)cc1 | 69 | 64 | 44 | 63 | 77 | 50 |  |  | Active | inactive | Dose-dependent effect | Dose-dependent effect | Non-toxic |
| c1ccc2c(c1)sc1ccccc12 |  |  |  |  |  |  | inactive | inactive |  |  |  |  |  |
| COc1ccc2c(c1)c1ccccc1n2S(=O)(=O)c1ccc(C)cc1 | 3 | 0 | 0 | 0 | 0 | 5.2 |  |  |  |  |  |  |  |
| COc1ccc(-n2c3ccccc3c3ccccc32)cc1 | 25 | 0 | 71 | 3 | 32 | 59 |  |  |  |  |  |  |  |
| Cc1ccc(-n2c3ccccc3c3ccccc32)cc1 | 0 | 0 | 0 | 0 | 0 | 0 |  |  |  |  |  |  |  |
| c1ccc(-n2c3ccccc3c3ccccc32)cc1 | 7 | 0 | 5 | 0 | 0 | 6 |  |  |  |  |  |  |  |
| Cc1ccc(S(=O)(=O)n2c3ccccc3c3ccc(C(F)(F)F)cc32)cc1 | 10 | 0 | 38 | 0 | 6 | 42 |  |  |  |  |  |  |  |
| Brc1ccc(-n2c3ccccc3c3ccccc32)cc1 | 0 | 0 | 0 | 0 | 0 | 0 |  |  |  |  |  |  |  |
| OCCCCn1c2ccccc2c2ccccc21 | 1 | 0 | 12 | 0 | 1 | 4 |  |  |  |  |  |  |  |
| COc1ccc2c(c1)c1ccccc1n2-c1ccc(C(C)(C)C)cc1 | 0 | 0 | 0 | 0 | 0 | 0 |  |  |  |  |  |  |  |
| Fc1ccc(-n2c3ccccc3c3ccccc32)cc1 | 0 | 0 | 0 | 0 | 0 | 0 |  |  |  |  |  |  |  |
| COc1ccc2c3ccccc3n(S(=O)(=O)c3ccc(C)cc3)c2c1 | 2 | 0 | 0 | 0.8 | 0 | 4 |  |  |  |  |  |  |  |
| FC(F)(F)c1ccc(-n2c3ccccc3c3ccccc32)cc1 | 14 | 0 | 80 | 0 | 10 | 68 |  |  |  |  |  |  |  |
| Cc1ccc(S(=O)(=O)n2c3ccccc3c3ccc(-c4ccccc4)cc32)cc1 | 19 | 11 | 30 | 12 | 18 | 30 |  |  |  |  |  |  |  |
| CN(C)c1ccc(-n2c3ccccc3c3ccccc32)cc1 | 40 | 0 | 81 | 20 | 30 | 77 |  |  |  |  |  |  |  |
| Cc1ccc(S(=O)(=O)n2c3ccccc3c3ccc4ccccc4c32)cc1 | 16 | 18 | 30 | 4 | 30 | 26 |  |  |  |  |  |  |  |
| CC(C)(C)c1ccc(-n2c3ccccc3c3ccccc32)cc1 | 35 | 2 | 63 | 0 | 30 | 70 |  |  |  |  |  |  |  |
| c1ccc2c(c1)c1ccccc1n2C1CCCCC1 | 8 | 7 | 10 | 3 | 8 | 20 |  |  |  |  |  |  |  |
| Cc1ccc(-n2c3ccccc3c3ccccc32)nc1 | 0 | 0 | 12 | 0 | 5 | 5 |  |  |  |  |  |  |  |
| CCc1ccc(S(=O)(=O)n2c3ccccc3c3ccccc32)cc1 | 3 | 0 | 30 | 0 | 6 | 28 |  |  |  |  |  |  |  |
